# BAP1 block = human BAP1 deubiquitinase inhibition. Q92560. recombinant BAP1, Ub-AMC hydrolysis fluorescence kinetic; active compounds read low. calls only at 20 µM. 72,000 compounds, 0.48% hits. AID 436;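 active = activity remaining at or below 50% of control, provided the compound also passes the data quality filters; inactive = the rest, including low values that fail the filters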;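 note: 100% = DMSO wells rate and 0% = substrate alone blank rate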
# hDAT+cocaine = modulates human dopamine transporter uptake under cocaine. LLC-PK1 hDAT cells, [14C]-dopamine uptake with cocaine IC80; actives deviate in either direction. B-score at 10 µM. Q01959. 110,000 compounds, 1.3% hits;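 active = Z score or B-score, a plate-position-corrected score, falls beyond the plate's 99.7% confidence bounds, in either direction; inactive = both scores lie inside the 99.7% bounds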;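 note: scored against the spread of the other compound wells on the same plate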
# M1 ag = M1 muscarinic receptor agonism; B-score at 10 µM; 64,000 compounds, 3% hits; CHO-M1 cells, Fluo-4 calcium fluorescence, agonist mode; active compounds read high; AID 626;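 active = fluorescence rise, raw or as B-score row- and column-corrected plate score, outside the 99.7% band of its plate's samples, either direction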
# HEK293 NFkB inh = lowers PMA/ionomycin-induced NF-kB signal in HEK293 cells | 62,000 compounds, 0.21% hits | HEK-293 NF-kB luciferase reporter, luminescence | inhibition, % at 3 µM;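 active = inhibition above the mean of all tested compounds plus 3 SD, cut at about 40% in these data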;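 note: 0% = stimulated DMSO wells and 100% = 10 µM reference inhibitor 5653914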
#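 Reagent: PMA plus ionomycin mix as NF-kB-activating stimulus. Assay system: NF-kB luciferase reporter HEK-293 cells. Technique: luminescence from luciferase substrate reagent. Incubation: 1 h compound pre-incubation, 16 h PMA/ionomycin at 37 °C. Benchmarks: DMSO only as uninhibited control, 10 µM reference inhibitor as full inhibition. Repeats: tested once.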
# D1 allo mod = allosterically modulates the human D1 dopamine receptor; HEK293 D1, CRE-luciferase, dopamine EC30 potentiation; actives deviate in either direction; B-score at 10 µM; 58,000 compounds, 5.9% hits;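 active = luminescence count or its row- and column-corrected plate score outside the 99.7% band of the plate's sample wells, on either side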
# Target sequence (P21728 whole entry, looked up): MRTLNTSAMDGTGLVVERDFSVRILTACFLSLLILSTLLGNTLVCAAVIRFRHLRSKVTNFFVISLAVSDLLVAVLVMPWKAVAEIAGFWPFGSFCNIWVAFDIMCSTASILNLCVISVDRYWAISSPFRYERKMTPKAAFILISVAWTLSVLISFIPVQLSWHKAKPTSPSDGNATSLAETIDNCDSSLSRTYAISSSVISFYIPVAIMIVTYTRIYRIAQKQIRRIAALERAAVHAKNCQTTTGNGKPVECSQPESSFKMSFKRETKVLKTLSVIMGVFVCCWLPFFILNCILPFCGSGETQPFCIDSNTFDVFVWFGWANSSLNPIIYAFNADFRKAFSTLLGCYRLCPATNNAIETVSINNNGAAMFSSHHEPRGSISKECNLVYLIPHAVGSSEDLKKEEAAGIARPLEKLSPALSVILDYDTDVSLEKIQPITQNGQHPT
# M1 antagonist = blocks the rat M1 muscarinic receptor response to acetylcholine; CHO-M1 cells, Fluo-4 calcium, ACh EC80 antagonist mode; active compounds read low; B-score at 10 µM; 64,000 compounds, 3.4% hits; P08482; AID 628;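 active = calcium fluorescence response, raw or row-and-column corrected B-score, differing from the plate sample mean either way at a set confidence level, mostly lower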
# D1 PAM confirm = D1 receptor (human) allosteric modulation, confirmed; shares compounds with D1 allo mod; 2,200 compounds, 88% hits; AID 642; HEK293 D1 CRE-luciferase, dopamine EC30 potentiation; active compounds read high; luminescence at 10 µM;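 active = luminescence in either of two replicates above the same-plate mean plus 3 SD of the low-dose dopamine control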
# D1 ag no DA = D1 (human) signaling in absence of dopamine | 1,900 compounds, 0.8% hits | HEK293 D1 CRE-luciferase, luminescence, no dopamine; active compounds read high | shares compounds with D1 allo mod | luminescence at 10 µM; in the data active = luminescence above about 3900
# Isoprot counter = alters isoproterenol CRE-luciferase response in HEK293 cells. shares compounds with D1 allo mod. HEK293 D1 CRE-luciferase, isoproterenol EC30 counter-screen. calls only at 10 µM. 2,200 compounds, 63% hits. AID 647;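 active = luminescence in either replicate above plate mean of wells with a partly effective reference agonist dose plus 3 SD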;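 note: isoproterenol raises cAMP through native beta-adrenoceptor Gs so signal bypasses D1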
# An asterisk follows results filed as active; i = inactive; . = not tested or not shown; + = active, no number. Rows were chosen to be rich in hits. Some 7.2% of all compounds tested hit in one or more screens of this group.
SMILES,BAP1 block,hDAT+cocaine,M1 ag,HEK293 NFkB inh,D1 allo mod,M1 antagonist,D1 PAM confirm,D1 ag no DA,Isoprot counter
CCOc1ccc2nc(NC(=O)CSc3nc4c(c(=O)n(C)c(=O)n4C)n3C(C)C)sc2c1,i,.,-0.49,9,4*,1.2,10912*,1684,+
Cc1cc(Oc2ccccc2)nc(-c2ccccc2)n1,i,-1.4,-0.1,8,2.7*,-1.7,6804*,1624,+
Nc1nc(-c2ccco2)nc(N2CCCCC2)n1,i,-0.55,0.51,4,10*,-0.21,14860*,.,+
COc1ccc(NC(=O)c2cc3nc(-c4ccc(OC)c(OC)c4)cc(C(F)(F)F)n3n2)cc1OC,i,.,.,.,.,.,.,.,.
OC[C@H]1O[C@@H](n2cnc3c(Nc4ccccc4)ncnc32)[C@H](O)[C@@H]1O,i,0.14,0.33,.,6.6*,-0.17,7048*,.,+
Cc1ccc(-c2nn(C)c(=O)c3ccccc23)cc1S(=O)(=O)NCCO,i,-1.1,-1.1,24,4.1*,-0.64,6200*,1504,i
Clc1ccccc1-c1nnc2sc(-c3cccs3)nn12,.,1.2,-0.091,21,11*,-0.052,14324*,1788,+
CCN(CC(=O)Nc1ccc2c(c1)OCCO2)c1ccc(S(=O)(=O)N2CCOCC2)cn1,i,-0.6,-0.6,7,-0.49,0.3,.,.,.
CC1CCN(C(=O)COc2ccc(Br)cc2)CC1,i,.,.,.,.,.,.,.,.
C=CCN1C(c2ccccc2)=CS/C1=C(\C#N)c1nnc2n1CCCCC2,i,0.91,0.26,9,-0.56,0.13,.,.,.
COc1ccc2oc(=O)c(-c3nc4ccccc4[nH]3)cc2c1,i,.,.,.,.,.,.,.,.
COC(=O)c1ccc(Cn2cnc3c(sc4nc(N5CCOCC5)c5c(c43)CCCC5)c2=O)o1,.,0.57,-0.32,.,6.8*,-0.013,8596*,1424,+
CCCc1nc(N)c(C#N)c(N)c1C#N,i,0.25,0.16,9,19*,0.69,17760*,1744,+
CCOC(=O)c1cc2c(=O)n3ccccc3nc2n(CCCOC)c1=NC(=O)C(C)(C)C,.,0.54,-1.7,10,4.8*,-0.63,7076*,1412,i
COc1ccc(Br)cc1C1Nc2ccc3ncccc3c2C2=C1C(=O)CCC2 (centres undefined),i,.,.,.,.,.,.,.,.
S=C1NC(c2ccc(Br)cc2)=CC(c2ccccc2Cl)N1 (centres undefined),i,.,.,.,.,.,.,.,.
C=C(C)Cn1c(SCC(=C)Br)nc2sc3c(c2c1=O)CC(C)(C)OC3,i,.,.,.,.,.,.,.,.
O=C(Nc1ccc(-c2nc3cc(NC(=O)C4CCCCC4)ccc3o2)cc1)C1CCCCC1,i,.,.,.,.,.,.,.,.
O=C(c1ccc(Cl)cc1)N1CCN(c2ccc([N+](=O)[O-])c(NCc3ccccc3)c2)CC1,i,.,.,.,.,.,.,.,.
CCOC(=O)C(Sc1nnc2c3ccccc3n(CC)c2n1)C(=O)OCC,i,-0.74,0.052,15,5.2*,-0.43,11136*,1560,+
FC(F)(F)c1nnc2ccc(N3CCCC3)nn12,.,-0.3,.,.,.,.,.,.,.
COc1ccc(CCNC(=O)c2cnn3cccnc23)cc1OC,i,0.28,-0.38,4,13*,0.12,14608*,1264,+
N#CCSc1ncnc2sc3c(c12)CCC3,i,-0.8,-0.095,2,4.9*,1.1,12888*,1696,i
N#Cc1c(NC(=O)c2cnn3c2NC(c2cccs2)CC3C(F)(F)F)sc2c1CCCC2 (centres undefined),i,.,.,.,.,.,.,.,.
c1ccc(CC2=NCCN2)cc1,.,-1.4,.,.,.,.,.,.,.
CCOC(=O)c1oc2ccccc2c1NC(=O)c1ccccc1OC,i,0.88,1.1,2,4.5*,0.32,11400*,1632,+
C=CCNc1nc(N)c(C(=O)c2ccc3c(c2)OCO3)s1,i,0.44,-0.2,-2,18*,-0.69,14852*,1788,+
O=c1[nH]c(SCCOc2ccccc2)nc2ccccc12,i,-0.77,0.056,11,5.3*,0.0057,7564*,.,+

# Assay outcomes as filed in PubChem BioAssay.
